Data as given in ChEMBL document CHEMBL1806494, “Synthesis and biological evaluation of potential 5-HT(7) receptor PET radiotracers” (Eur J Med Chem, 2011).
Active and inactive are the calls of the source. No cut-off for these calls is given here.

Experiments:
[1] = biological target: 5-hydroxytryptamine receptor 6 (Homo sapiens) (UniProt P50406); experiment: Binding affinity to recombinant human 5HT6 receptor expressed in CHO cells by competitive binding assay; type: cell-based
In short: (§1)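 Cell-based functional assay on human recombinant receptors expressed in CHO cells. Test compound inhibition of the control specific agonist response was measured over a concentration range. Concentration-response curves were built from mean replicate values and fitted with the Hill equation by non-linear regression to give IC50, reported as KB.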

[2] = biological target: T1, 5-hydroxytryptamine receptor 1A (Homo sapiens) (UniProt P08908); experiment: Binding affinity to recombinant human 5HT1A receptor expressed in CHO cells by competitive binding assay; type: cell-based; in short: as §1
T1 sequence (whole entry): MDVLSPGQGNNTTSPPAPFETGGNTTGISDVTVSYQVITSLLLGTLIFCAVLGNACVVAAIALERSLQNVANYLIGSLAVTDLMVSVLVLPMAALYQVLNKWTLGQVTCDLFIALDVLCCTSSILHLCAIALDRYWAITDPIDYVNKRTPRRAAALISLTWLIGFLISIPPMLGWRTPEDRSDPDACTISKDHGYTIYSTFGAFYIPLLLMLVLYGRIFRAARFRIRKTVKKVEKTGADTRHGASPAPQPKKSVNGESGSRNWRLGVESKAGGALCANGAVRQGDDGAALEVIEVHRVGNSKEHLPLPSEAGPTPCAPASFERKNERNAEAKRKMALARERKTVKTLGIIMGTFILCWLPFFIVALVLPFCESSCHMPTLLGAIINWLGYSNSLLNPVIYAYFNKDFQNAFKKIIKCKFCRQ

[3] = biological target: T2, 5-hydroxytryptamine receptor 7 (Homo sapiens, UniProt P34969); experiment: Binding affinity to recombinant human 5HT7 receptor expressed in CHO cells by competitive binding assay; type: cell-based; in short: as §1
[4] = biological target: 5-hydroxytryptamine receptor 7 (Rattus norvegicus) (UniProt P32305); experiment: Binding affinity to 5HT7 receptor in Sprague-Dawley rat hippocampus at 1 uCi/ml after 20 mins by semi-quantitative autoradiography in presence of 10 to 100 nM of 5HT7 receptor antagonist SB269970; type: tissue-based; settings: tested as the 18F-labelled form
In short: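 Coronal rat brain sections (30 µm, cut through hippocampus and cerebellum, stored at -80 °C) brought to ambient temperature, incubated 20 min in Tris phosphate-buffered saline (138 mM NaCl, 2.7 mM KCl, pH 7.6) with 37 kBq/ml [18F]radiotracer, alone or with SB269970 (10 nM, 100 nM or 1 µM). Rinsed 90 s in cold buffer (4 °C), then 90 s in cold water, dried, and exposed to a phosphor imaging plate for 60 min. Hippocampal binding read semi-quantitatively, in triplicate.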

[5] = biological target: T2, 5-hydroxytryptamine receptor 7; experiment: Binding affinity to 5HT7 receptor

T2 sequence (P34969 whole entry): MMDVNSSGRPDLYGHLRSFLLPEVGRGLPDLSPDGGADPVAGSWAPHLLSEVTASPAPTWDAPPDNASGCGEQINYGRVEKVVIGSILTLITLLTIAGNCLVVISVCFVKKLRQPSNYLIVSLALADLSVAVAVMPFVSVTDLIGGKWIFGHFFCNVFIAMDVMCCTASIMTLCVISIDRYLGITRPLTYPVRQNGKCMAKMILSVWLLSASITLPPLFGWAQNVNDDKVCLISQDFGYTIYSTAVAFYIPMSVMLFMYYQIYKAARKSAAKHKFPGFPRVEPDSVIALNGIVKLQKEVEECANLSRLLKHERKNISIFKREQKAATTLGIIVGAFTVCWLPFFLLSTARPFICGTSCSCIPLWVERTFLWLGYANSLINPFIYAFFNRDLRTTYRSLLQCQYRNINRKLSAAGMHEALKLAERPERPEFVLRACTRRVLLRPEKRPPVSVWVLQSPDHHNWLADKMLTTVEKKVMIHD
5-hydroxytryptamine receptor 6 (Homo sapiens), sequence (P50406 whole entry): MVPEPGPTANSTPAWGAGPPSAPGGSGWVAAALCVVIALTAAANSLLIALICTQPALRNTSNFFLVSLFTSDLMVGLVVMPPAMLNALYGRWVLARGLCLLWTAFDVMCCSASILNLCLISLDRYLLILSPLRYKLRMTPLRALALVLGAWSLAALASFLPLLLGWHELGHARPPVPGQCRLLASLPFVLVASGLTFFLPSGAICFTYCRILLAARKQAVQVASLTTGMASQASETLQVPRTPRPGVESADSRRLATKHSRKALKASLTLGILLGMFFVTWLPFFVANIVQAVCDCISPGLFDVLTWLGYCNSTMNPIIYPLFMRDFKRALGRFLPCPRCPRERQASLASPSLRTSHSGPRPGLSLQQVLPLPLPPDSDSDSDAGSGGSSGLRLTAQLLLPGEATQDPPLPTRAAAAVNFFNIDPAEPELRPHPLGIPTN
5-hydroxytryptamine receptor 7 (Rattus norvegicus), sequence (P32305 whole entry): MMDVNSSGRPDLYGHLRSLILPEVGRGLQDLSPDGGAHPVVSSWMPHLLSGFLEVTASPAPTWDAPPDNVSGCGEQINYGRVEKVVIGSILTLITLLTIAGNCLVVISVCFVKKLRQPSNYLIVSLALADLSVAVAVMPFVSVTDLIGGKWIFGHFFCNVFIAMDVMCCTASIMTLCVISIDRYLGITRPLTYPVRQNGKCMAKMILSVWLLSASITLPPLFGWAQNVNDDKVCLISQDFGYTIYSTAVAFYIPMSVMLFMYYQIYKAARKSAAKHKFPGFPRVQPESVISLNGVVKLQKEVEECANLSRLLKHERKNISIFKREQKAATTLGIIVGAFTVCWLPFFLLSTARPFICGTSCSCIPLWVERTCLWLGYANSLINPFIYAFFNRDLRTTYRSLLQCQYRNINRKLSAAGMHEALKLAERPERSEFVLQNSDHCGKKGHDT

Compound: COc1ccccc1N1CCN(CC[C@H]2CCCN2S(=O)(=O)c2ccccc2F)CC1
- Kb [1]: > 10 µM
- Kb [2]: > 10 µM
- Kb [3]: 0.0016 µM
- Activity [4]: Active

Compound: [11CH3]N1C(=O)C2(CCCCN3CCc4sccc4C3)CCCc3cccc1c32 (configuration not stated)
- Ki [5]: 0.0097 µM

Compound: COc1ccccc1N1CCN(CC[C@H]2CCCN2S(=O)(=O)c2ccc(F)cc2)CC1
- Kb [1]: > 10 µM
- Kb [2]: > 10 µM
- Kb [3]: 0.0048 µM
- Activity [4]: Active

Compound: CC1CCN(CC[C@H]2CCCN2S(=O)(=O)c2ccc(F)cc2)CC1
- Kb [1]: > 10 µM
- Kb [2]: > 10 µM
- Kb [3]: 0.014 µM
- Activity [4]: inactive

Compound: CC1CCN(CC[C@H]2CCCN2S(=O)(=O)c2ccccc2F)CC1
- Kb [1]: > 10 µM
- Kb [2]: > 10 µM
- Kb [3]: 0.0084 µM
- Activity [4]: inactive
